High-throughput results deposited in PubChem by several laboratories.
GSTO1 counter: inhibitors of recombinant GSTO1, primary screen, counter-screen for RBBP9 inhibitor project, biochemical, fluorescence polarization; inhibition, % at 5.96 µM; activity-based probe fluorescence polarization; AID 1974, 2009; hit rate 1.1% among 300,000;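 active = inhibition above the campaign mean inhibition plus 3 SD, cut at about 35% in these data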;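 also: 0% = GSTO1-1 with DMSO and 100% = wells lacking GSTO1-1 enzyme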
PRMT1 FP inh: PRMT1 methyltransferase inhibitors, primary screen, biochemical, fluorescence polarization; Protein arginine N-methyltransferase 1 (Homo sapiens), Q99873; recombinant PRMT1, activity-based probe fluorescence polarization; inhibition, % at 2.79 µM; hit rate 1.3% among 370,000; AID 652257, 2013;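 active = inhibition above about 21% made by adding two undisclosed values, limit read from the data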
PAD4 FP inh: human PAD4 inhibitors, primary screen, biochemical, fluorescence polarization, 1536-well format; recombinant PAD4, RCA probe fluorescence polarization; inhibition, % at 6.36 µM; hit rate 0.41% among 330,000;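 active = percent inhibition above a cutoff equal to the mean of all tested compounds plus 3 SD, cut at about 15% in these data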;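 also: 0% = PAD4 with RCA probe and DMSO and 100% = probe without PAD4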
Apaf1 inhib: inhibitors of human Apaf-1 apoptosome, primary screen, biochemical, DEVD-Rh110 fluorescence, uHTS | Apoptotic protease-activating factor 1 (Homo sapiens), O14727 | reconstituted apoptosome caspase-3 activity | inhibition, % at 20 µM | hit rate 0.71% among 330,000; active = inhibition of at least 40% at 20 µM;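 also: plate controls were DMSO wells for no effect and DEVD-CHO caspase inhibitor wells for full effect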
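System – cell-free apoptosome with Apaf-1, procaspase-3 and caspase-9 · Buffer or medium – pH 7.5 Hepes buffer with CHAPS, BSA, DTT · Also added – cytochrome c with DEVD-Rh110 · Times – 30 min compound preincubation, 50 min activation, room temperature · Technique – Rh110 fluorescence intensity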
TDP2 absorb: human TDP2 enzyme inhibitors, primary screen, biochemical, epi absorbance, recombinant enzyme. AID 720702, 2013. Tyrosyl-DNA phosphodiesterase 2 (Homo sapiens), O95551. hit rate 0.34% among 370,000. inhibition, % at 12.8 µM. T5PNP hydrolysis, p-nitrophenol absorbance 415 nm;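 active = inhibition above the mean of all tested compounds plus 3 SD, set per campaign, cut at about 25% in these data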;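 also: 0% = DMSO with enzyme and 100% = buffer with substrate but no TDP2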
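System – recombinant human TDP2 · Quantity – TDP2 enzyme at 120 nM final · Doses – single concentration, 12.8 µM nominal, with 1% DMSO · Incubation – 2 h at 37 °C · Measured by – epi absorbance of p-nitrophenol freed from T5PNP by hydrolysis · Read-out – % inhibition relative to enzyme-containing and enzyme-free wells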
PRMT1 inh conf: PRMT1 methyltransferase inhibitors, confirmation, biochemical, fluorescence polarization, triplicate; shares compounds with PRMT1 FP inh; recombinant His-PRMT1, activity-based probe fluorescence polarization; inhibition, % at 2.79 µM; AID 687036, 2013; hit rate 42% among 3,300;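 active = mean inhibition across replicates above the hit cutoff derived for the earlier primary screen, cut at about 22% in these data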
* marks the source's active call; other numbers are inactive results; . = no result shown. Rows were chosen to be rich in hits. Some 2.6% of all compounds tested hit in one or more screens of this group.

SMILES	GSTO1 counter	PRMT1 FP inh	PAD4 FP inh	Apaf1 inhib	TDP2 absorb	PRMT1 inh conf
O=C(O)c1ccccc1C(=O)Nc1nccs1	-9	1	-3	-11	5	.
CCc1ccc(NC(=O)CSc2nnc(CNC(=O)c3cccs3)o2)cc1	2	-2	-1	-10	-16	.
O=C(O)c1ccc(/C=C2/SC(=S)N(Cc3ccccc3)C2=O)cc1	.	13	.	.	-1	.
O=C(C1CCN(C2CC(=O)N(Cc3ccccc3)C2=O)CC1)N1CCCCCC1 (centres undefined)	3	57*	4	4	7	2
O=C1NC(c2ccccc2)c2c(-c3ccccc3)n[nH]c21 (centres undefined)	.	-2	.	.	-5	.
Oc1c(C=C2N=c3ccccc3=N2)sc(=S)n1C1CCCC1	-2	8	-2	3	2	.
Nc1c(C(=O)Nc2ccc(F)cc2)sc2nc(-c3ccco3)ccc12	9	44*	-8	32	-10	30*
Oc1ccccc1/C=N/n1c(COc2ccccc2)n[nH]c1=S	11	8	-6	8	-25	.
Cc1ccc(N2C(=O)C3C4C=CC(CNC(=S)Nc5ccc(F)cc5)(O4)C3C2=O)cc1 (centres undefined)	9	80*	5	9	-2	41*
CN1CCN(C(=O)c2sc(=S)n(-c3ccccc3)c2N)CC1	0	76*	5	13	3	79*
CC(=O)Oc1ccc(N2C(=O)C3C4C=CC(O4)C3C2=O)cc1 (centres undefined)	-6	95*	0	-31	-4	27*
CC(=O)c1cccc(NC(=O)N2CCc3ccccc3C2)c1	2	0	-6	0	4	.
Cn1cnc([N+](=O)[O-])c1S(=O)(=O)c1ccc(Cl)cc1	.	44*	.	.	-13	18
O=C1CC(Sc2nnc(-c3ccccc3)o2)C(=O)N1c1ccccc1 (centres undefined)	7	68*	2	9	7	60*
CCOC(=O)C1=C(C)NC(C)=C(C(=O)OC)C1c1cccc(Cl)c1Cl (centres undefined)	5	1	-1	5	2	.
Cn1c(CNc2ccc(Cl)cc2)nc2ccccc21	7	1	-2	12	-14	.
COc1ccc(C(=O)COC(=O)CCN=C2NS(=O)(=O)c3ccccc32)c(OC)c1	2	-1	-4	-3	6	.
COC(=O)[C@]12C[C@H](CC(=O)NCC34CC5CC(CC(C5)C3)C4)C(=O)N(CCc3ccc(OC)c(OC)c3)C1=C[C@H](C1CCCC1)O[C@@H]2C	.	-1	.	.	-8	.
O=C(Nc1ccccc1F)O[C@@H]1CC[C@@]23CCCN2C(=O)CCC[C@H]3C1	.	0	.	.	-2	.
Cc1cccc(NCCC(=O)c2ccc(Br)cc2)c1	-4	10	-5	14	-4	.
CC(C)(C)c1ccc(C(=O)N/C(=C\c2ccco2)C(=O)Nc2ccccc2C(=O)O)cc1	-35	46*	-1	14	-1	1
Fc1ccc(NC(=S)N2CCSC2c2cccs2)cc1 (centres undefined)	7	53*	2	2	-12	6
COc1ccc(-c2oc3c(c2C#CC(C)(C)O)C(OC)CCC3)cc1 (centres undefined)	.	-3	.	.	2	.
CCCCc1cc(=O)oc2cc(OCC(=O)NCC3CCC(C(=O)O)CC3)ccc12 (centres undefined)	-11	0	-4	-3	3	.
C(=N\C(/N=C/c1ccco1)c1ccco1)/c1ccco1	19	12	-1	14	10	.
SMILES	GSTO1 counter	PRMT1 FP inh	PAD4 FP inh	Apaf1 inhib	TDP2 absorb	PRMT1 inh conf
S=c1[nH]nc(-c2cc3ccccc3o2)n1Cc1ccccc1	-5	25*	5	2	0	16
COc1ccc2[nH]cc(C(=O)CN3CC(C)CC(C)C3)c2c1 (centres undefined)	2	-2	0	1	-10	.
O=C(OCc1c(-c2ccccc2)ncc2ccccc12)c1cccs1	.	1	-2	22	-7	.
Cc1ccc(S(=O)(=O)n2nc(-c3ccco3)nc2SCc2ccccc2)cc1	17	25*	1	1	2	12
Cc1ccc(S(=O)(=O)NNc2nc3ccccc3nc2C(F)(F)F)cc1	5	81*	-5	18	6	18
Nc1c(C(=O)N2CCN(c3ccccc3)CC2)nnn1Cc1ccc(Cl)cc1	.	0	.	.	1	.
O=C(COn1nnc2ccc(S(=O)(=O)N3CCOCC3)cc21)NCCc1ccccc1	5	-2	-2	1	-6	.
O=C1COc2ccc(C(=O)COC(=O)/C=C/c3ccc(Br)o3)cc2N1	27	37*	2	28	-1	2
CCCOc1ccc(N2C(=O)CC(NCCNc3ccc([N+](=O)[O-])cn3)C2=O)cc1 (centres undefined)	1	32*	4	6	-7	4
O=C(O)/C=C/C(=O)Nc1ccccc1-c1ccccc1	1	30*	-4	4	11	-2
COC(=O)c1ccccc1NC(=O)N1CSC[C@H]1C(=O)OC	8	30*	-1	11	4	48*
CCN(CC)c1ccc(N)cc1S(=O)(=O)Nc1ccccc1OC	9	46*	0	5	-4	14
Cc1ccc2nc(-c3ccc(NC(=O)CSc4nnc(-c5ccccc5)n4Cc4ccco4)cc3)sc2c1	.	25*	.	.	0	19
CC(=O)Nc1ccc(SC[C@H](CC(C)C)N2CCN(CCc3ccccc3)CCC2=O)cc1	2	40*	9	10	-16	40*
Cc1cccc(N=C2NC(=O)/C(=C/C=C/c3ccco3)S2)c1	-4	28*	-18	.	-16	9
Nc1ccccc1Sc1ccc(C(=O)c2ccccc2C(=O)O)cc1[N+](=O)[O-]	7	72*	10	-11	-20	19
O=C(CSCc1c(F)cccc1Cl)NCCSCc1ccco1	1	4	-2	3	17	.
COc1ccc(/C=N/N=C2/CC(C)(C)Cc3n[nH]c(=O)cc32)cc1	3	8	-2	3	-2	.
Cc1ncoc1C(=O)Nc1ncc([N+](=O)[O-])s1	19	39*	-4	-4	-6	2
O=CN1CCC(=O)N(Cc2ccccc2)c2ccccc21	-12	0	-7	-4	2	.
COc1ccc(CCN2C(=O)CC(NNC(=O)c3ccccc3Br)C2=O)cc1 (centres undefined)	-4	-2	3	6	-9	.
Cc1nc(C)c(-c2csc(Nc3ccccn3)n2)s1	-1	3	5	16	3	.
Cc1ccc(N2C(=O)C3C4C=CC(CNC(=S)N5CCN(c6ccccn6)CC5)(O4)C3C2=O)cc1 (centres undefined)	9	57*	-4	-2	8	48*
CCN1C[C@@H]2[C@@H]3C(=O)N(Cc4ccccc4)C(=O)[C@@H]3[C@](CC)(C(=O)OC)N2C1=NCc1ccccc1	.	32*	.	.	3	6
